hIAP act – human IAP activators, primary screen, biochemical, luminescence, uHTS | activation factor at 10 µM | Intestinal-type alkaline phosphatase (Homo sapiens), P09923 | purified human IAP, CDP-Star luminescence, 30 min; active compounds read high; 1 = vehicle-only enzyme, 0 = enzyme-free background | 0.16% of 330,000 active;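 active means activation factor of the enzyme at least 2-fold when tested at 20 µM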
Target sequence (P09923 whole entry, looked up): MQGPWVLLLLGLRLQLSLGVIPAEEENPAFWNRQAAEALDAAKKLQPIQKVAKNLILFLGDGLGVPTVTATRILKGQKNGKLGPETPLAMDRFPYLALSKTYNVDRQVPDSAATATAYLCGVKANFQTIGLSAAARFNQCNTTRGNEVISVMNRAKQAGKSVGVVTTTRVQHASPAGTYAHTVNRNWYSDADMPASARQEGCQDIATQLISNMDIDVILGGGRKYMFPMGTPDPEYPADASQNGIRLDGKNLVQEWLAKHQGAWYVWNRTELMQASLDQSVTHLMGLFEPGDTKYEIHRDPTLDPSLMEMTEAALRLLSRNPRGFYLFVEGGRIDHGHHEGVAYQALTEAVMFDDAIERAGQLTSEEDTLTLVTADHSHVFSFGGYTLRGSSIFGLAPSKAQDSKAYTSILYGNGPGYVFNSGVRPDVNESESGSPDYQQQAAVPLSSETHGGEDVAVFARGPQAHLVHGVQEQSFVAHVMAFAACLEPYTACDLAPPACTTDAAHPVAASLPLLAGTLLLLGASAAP
bIAP inh – bovine intestinal alkaline phosphatase inhibitors, primary screen, selectivity assay for TNAP inhibitor project, biochemical, bovine IAP, CDP-star luminescence | purified bovine IAP, 30 min | inhibition, % at 20 µM | 190,000 tested, under 10 active;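 active means over 50% inhibition of intestinal alkaline phosphatase at 20 µM in the single-dose screen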
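System: Purified bovine intestinal alkaline phosphatase (IAP) enzyme | Input: IAP diluted 1/65,000,000 in the well | Also added: CDP-star chemiluminescent phosphatase substrate, 30 µM final | Dosing: 20 µM single dose | Times: Enzyme reaction for 30 min at room temperature | Detection: Luminescence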
bIAP act – bovine intestinal alkaline phosphatase activators, primary screen, biochemical, bovine IAP, CDP-star luminescence | alkaline phosphatase, intestinal [Bos taurus] | 0.17% of 200,000 active | purified bovine IAP, 30 min; active compounds read high; fold of DMSO-control signal, blank-subtracted | activation factor at 20 µM;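 active means activation factor of 2 or more at 20 µM, a signal rise over negative controls twice the positive control's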
mIAP inh – inhibitors of mouse IAP, primary screen, biochemical, luminescence, uHTS; inhibition, % at 10 µM; intestinal alkaline phosphatase [Mus musculus]; 0.2% of 330,000 active; purified mouse IAP, CDP-Star luminescence, 30 min;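 active means inhibition of at least 40% at 10 µM in the primary screen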;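 further: plate controls were DMSO with enzyme for no effect and no enzyme wells for full effect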
hIAP inh – human IAP inhibitors, primary screen, biochemical, luminescence, uHTS; Intestinal-type alkaline phosphatase (Homo sapiens), P09923; 0.12% of 330,000 active; inhibition, % at 10 µM; purified IAP, CDP-Star luminescence, 30 min; AID 2544, 2010;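 active means inhibition reaching a set limit with compound at 10 µM in the primary screen, cut at about 35% in these data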;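 further: plate controls were DMSO wells with enzyme for no effect and no-enzyme buffer wells for full effect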
mIAP act – activators of mouse IAP, primary screen, biochemical, luminescence, uHTS; 0.24% of 330,000 active; activation factor at 10 µM; AID 2805, 2010; muIAP, CDP-Star luminescence, 30 min; active compounds read high; 1 = vehicle-only enzyme signal, 0 = enzyme-free wells; intestinal alkaline phosphatase [Mus musculus];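 active means activation factor of at least 2 at 20 µM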
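Assay system: mouse IAP enzyme; Reagent: CDP-Star chemiluminescent phosphatase substrate; Compound: DMSO-dissolved test compounds; Incubation: 30 min, room temperature; Technique: luminescence from enzymatic CDP-Star hydrolysis; Controls: DMSO-only wells and no-enzyme negative control.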
* marks the source's active call; other numbers are inactive results; · = not tested or not shown. Rows were chosen to be rich in hits. Some 0.79% of all compounds tested hit in one or more screens of this group.

SMILES | hIAP act | bIAP inh | bIAP act | mIAP inh | hIAP inh | mIAP act
O=C(Nc1ccc(CN2CCCCC2)cc1)Nc1ccccc1Cl | 0.96 | -54 | 1.5 | -60 | 4 | 1.6
Cc1cc(=O)oc2cc(OC(=O)C3CCN(C(=O)c4ccc(F)cc4)CC3)ccc12 | 1.2 | · | · | 2 | -16 | 0.98
O=C(COC(=O)c1cn(-c2ccccc2)nc1-c1ccccc1)Nc1ncc(Cl)cc1Cl | 0.93 | · | · | 5 | 7 | 0.95
O=C(Nc1ccc(Br)cc1)Nc1ccccc1Cl | 1.1 | · | · | -100 | -9 | 2*
Cc1ccc(N/C(N)=N/c2nc(CSc3nnc(C)s3)cc(=O)[nH]2)c(C)c1 | 1.7 | -111 | 2.1* | -8 | -67 | 1.1
CCCC(C)NC(=O)CN1C(=O)c2cccc3cccc1c23 (configuration not stated) | 1.1 | · | · | 9 | -12 | 0.91
Cc1ccc2c(c1)C1C=CCC1C(C(=O)O)N2 (configuration not stated) | · | 7 | 0.9 | · | · | ·
CCOc1cc(/C=C2\CCC/C(=C\c3cc(Cl)c(O)c(OCC)c3)C2=O)cc(Cl)c1O | 0.79 | · | 0.3 | 44* | 21 | 0.56
Cc1ccc(NC(=O)CSc2nc3ccccc3c(=O)n2CCCN2CCCCC2)cc1Cl | 1.3 | -162 | 2.6* | -46 | -33 | 1.5
S=C(Nc1ccc(Cl)cc1)NC1CC2CCC(C1)N2Cc1ccccc1 (configuration not stated) | 1.3 | -15 | 1.1 | -126 | -26 | 2.3*
CN(C)Cc1ccccc1Sc1cccc2ccccc12 | · | -127 | 2.3* | · | · | ·
CCOC(=O)CSc1nc2c(c(=O)[nH]c(=O)n2C)n1CCc1ccccc1 | 1.1 | 10 | 0.9 | -10 | -11 | 1.1
Cc1ccccc1NC1=NC2(CCCC2)N=C(N)N1 | 0.98 | -6 | 1.1 | 3 | 2 | 0.97
CC(NC(=O)NC1CCCCC1)C(c1cccs1)N1CCN(Cc2ccccc2)CC1 (configuration not stated) | 0.89 | -240 | 3.4* | -63 | 11 | 1.6
COc1cc(/C=C2/C(=O)NN(c3cccc(F)c3)C2=O)ccc1OC(=O)c1ccco1 | 0.84 | -109 | 2.1* | 11 | 16 | 0.89
COc1ccccc1NC(=O)CCS(=O)(=O)c1cc2c(cc1Cl)NC(=O)CO2 | 1.1 | · | · | 3 | -7 | 0.97
O=C(Nc1ccccc1)Nc1ccc(S(=O)(=O)N2CCCCC2)cc1 | 0.94 | 17 | 0.8 | -140 | 6 | 2.4*
O=C(CNC(=O)c1ccccc1)N=Nc1c(O)[nH]c2ccc(Br)cc12 | 1.6 | · | · | 2 | -58 | 0.98
CCCc1ccc(C(C)NC(=S)NCc2ccc(F)cc2)cc1 (configuration not stated) | 1.5 | · | · | -196 | -46 | 3*
O=S(=O)(Nc1nc2ccccc2nc1-[n+]1cccc(N=C([O-])c2ccccc2Cl)c1)c1ccccc1 | 0.9 | · | · | 7 | 10 | 0.93
CC(C)COc1ccc(CNC(=S)Nc2ccccc2)cc1Cl | 1.3 | · | · | -149 | -33 | 2.5*
CC(CNC(=S)Nc1cc(F)cc(F)c1)CSc1ccc(Cl)cc1 (configuration not stated) | 1.2 | 26 | 0.7 | -219 | -22 | 3.2*
CC(C)(C)NC(=O)COC(=O)c1cc(F)c(F)cc1Cl | 0.98 | 9 | 0.9 | 1 | 2 | 0.99
COc1ccc(-c2nc3ccccc3n2Cc2ccccc2)cc1 | 1.2 | -196 | 3* | 3 | -17 | 0.97
COc1ccc(Cn2c(C)c(C)c(C#N)c2NC(=O)Nc2cccc(C)c2)cc1 | 1 | -9 | 1.1 | -118 | -4 | 2.2*
SMILES | hIAP act | bIAP inh | bIAP act | mIAP inh | hIAP inh | mIAP act
O=C(Nc1cccc(Cl)c1)NC1(C(=O)NCc2cccs2)CCCCC1 | 1.1 | -6 | 1.1 | -121 | -14 | 2.2*
CCOC(=O)c1sc(NC(=O)Nc2cccc(Cl)c2)cc1C | 1.1 | -1 | 1 | -104 | -12 | 2*
COc1cccc(CNC(=O)c2ccccc2-c2ccccc2)c1 | 0.9 | · | · | -8 | 10 | 1.1
COc1cccc(CNC(=O)CCC2CCCN(C(=O)c3cc(C4CC4)[nH]n3)C2)c1 (configuration not stated) | 1.3 | -123 | 2.2* | -10 | -32 | 1.1
O=C(Nc1nonc1-c1ccc(F)cc1)c1ccco1 | 0.82 | · | · | 8 | 18 | 0.92
Cc1cc(C)cc(NC(=S)NCCSc2ccc(Cl)cc2)c1 | 1 | -4 | 1 | -128 | -2 | 2.3*
Cc1cc(C2N=C(N)Nc3nc4ccccc4n32)c(C)n1-c1ccccc1Cl (configuration not stated) | 0.81 | -312 | 4.1* | -96 | 20 | 2
CCn1c(=O)c(C(=O)NNC(=O)c2ccc(Cl)cc2Cl)c(O)c2ccccc21 | 1.5 | · | · | 16 | -49 | 0.84
Cc1cc(C)cc(NC(=S)NC2CC3CCCC(C2)N3CC(C)C)c1 (configuration not stated) | 1.1 | 15 | 0.9 | -38 | -11 | 1.4
COc1cc(/C=C2\CC/C(=C\c3cc(OC)c(O)c(OC)c3)C2=O)cc(OC)c1O | 0.79 | · | 0.3 | 56* | 21 | 0.44
Cc1nc(C)c(-c2nnc(-c3ccc(C(C)(C)C)cc3)o2)cc1C(=O)NN | 1.1 | 2 | 1 | 13 | -8 | 0.87
C1CCN(C2CCN(c3nc4nonc4nc3N3CCSCC3)CC2)C1 | 0.87 | -12 | 1.1 | 7 | 13 | 0.93
CCCCc1ccc(NC(=S)NCc2ccc(OC)cc2)cc1 | 1.1 | 1 | 1 | -155 | -11 | 2.5*
CCOC(=O)N1CCC(NC(=O)c2ccc3c(c2)N(Cc2ccccc2)CCS3)CC1 | 0.96 | -152 | 2.5* | -27 | 4 | 1.3
Cc1cc(C)nc(NS(=O)(=O)c2ccc(N=NN(C)C)cc2)n1 | 1.1 | · | · | -11 | -8 | 1.1
CN(C)S(=O)(=O)c1cccc(NC(=S)NC23CC4CC(CC(C4)C2)C3)c1 | 1.1 | · | · | -174 | -14 | 2.7*
Cc1ccc(O)c(NC(=O)CSc2n[nH]c(-c3ccccc3)n2)c1 | 1 | · | · | 6 | -4 | 0.94
N#Cc1c(N)sc(=S)c2c1CCCCC2 | 1 | 12 | 0.9 | 48* | -4 | 0.52
Nc1ccc2nc(CCCCCCCCc3nc4ccc(N)cc4[nH]3)[nH]c2c1 | 1.4 | -95 | 2* | -10 | -44 | 1.1
CC(C)(C)c1ccc(NC(=O)Nc2ccc(OCC(=O)N3CCOCC3)cc2)cc1 | 1.1 | -29 | 1.3 | -108 | -5 | 2.1*
Cc1ncc([N+](=O)[O-])n1CCOC(=O)c1ccc(Cl)cc1Cl | 0.91 | 6 | 0.9 | -2 | 9 | 1
S=C(NCCN(C1CCCCC1)C1CCCC1)Nc1cccc(Cl)c1 | 1.1 | · | · | -102 | -12 | 2*
O=c1oc(-c2ccc([N+](=O)[O-])cc2)nc2ccc(O)cc12 | 1.1 | -23 | 1.2 | -3 | -14 | 1

Screening results as filed in PubChem.
